# Where two headings read alike, the source gives them in different places.
# Tests used:
# [1] = system: BRCA1(BRCT) (six his-tagged, amino acids 1646–1859); conditions: cited from earlier work; for ΔGexp (binding free energy): Table 1; for ΔG (Exp): Table 2, brackets = error of the mean
# [2] = system: BRCA1(BRCT) (six his-tagged, amino acids 1646–1859); assay: Isothermal titration calorimetry; format: binding
# Method in brief: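 His6-BRCA1 BRCT (aa 1646–1859) was expressed in E. coli BL21(DE3) RIL (1 mM IPTG), Ni-affinity purified, and dialysed into 50 mM KH2PO4 pH 7.2. Peptides were quantified by amino acid analysis, freeze-dried and redissolved in the same buffer. At 25°C, 100–900 µM peptide was titrated into 10–30 µM protein: 3 µL, then 29 × 10 µL, 3 min apart, 307 rpm. Peptide-into-buffer heats were subtracted and the data integrated.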
# [3] = isothermal calorimetric data, ref [9]
Substance,"ΔGexp (binding free energy) ([1]; T1–T4, ref [9])",ΔG (Exp) ([1]; ref [9]),also measured
Ac-EPTF-CONH2 [Peptide T4],No binding,no binding,"binding to BRCA1(BRCT) found experimentally ([1]; in words, ref [9]): does not bind"
Ac-Nap-pSPTF-CONH2 [Peptide P7],–,–,"ΔΔG, increase in binding affinity compared to T1 ([2]; P7 vs T1, ITC): 0.3 kcal/mol; ΔG (Exp) ([2]; Table 2, brackets = error of the mean, ITC, 25°C, 50 mM KH2PO4 pH = 7.2): −7.8 (0.1) kcal/mol"
Ac-pSATF-CONH2 [Peptide T2],-6.7 kcal/mol,−6.7 (0.3) kcal/mol,–
Ac-pSPAF-CONH2 [Peptide T3],-5.9 kcal/mol,−5.9 (0.2) kcal/mol,"loss in binding affinity caused by Thr→Ala mutation (vs T1) [1, 3]: 1.6 kcal/mol"
Ac-pSPTF-CONH2 [Peptide T1],-7.5 kcal/mol,−7.5 (0.2) kcal/mol,–
Ac-pSPVF-CONH2 [Peptide T5],–,–,"ΔGexp (binding free energy) ([1]; T5, ref [18]): -7.8 kcal/mol; ΔG (Exp) ([1]; ref [18]): −7.8 (0.1) kcal/mol; enhancement of binding by Val mutation (vs T1) [1, 3]: 0.3 kcal/mol; binding affinity compared with T1 (in words) ([1]; isothermal calorimetric study, ref [18]): practically the same binding affinity"

# — paper PMC3400539 (Journal of Computer-Aided Molecular Design, 2011)
